“Also recorded” adds a separate entry of the source.
What was measured:
[1] = test system: N2a cells; experiment: MTT cytotoxicity assay; format: cell-based; settings: oligomeric peptide, one day after addition
[2] = Atomic force microscopy of oligomers; format: physicochemical
[3] = test system: AβO; experiment: EPR of position 264 spin-labeled apoE with HDL or VLDL, with or without AβO; format: binding; settings: for EPR response to AβO in presence of HDL / VLDL: apoE 30 μM, HDL or VLDL 850 mg/dL, oligomeric Aβ(1-40) 100 μM, one hour at 37 °C; for EPR response to HDL / VLDL without AβO: apoE spin-labeled at 264, HDL or VLDL, Supplemental Figure S2
Procedure, shortened: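 Human apoE isoforms (Cys at 264) expressed in E. coli BL21(DE3)AI, purified from inclusion bodies in 8 M urea, labeled with MTS-SL and refolded into PBS pH 7.4. HDL or VLDL came from postprandial human plasma by ultracentrifugation. […] Samples were incubated, then run as X-band EPR (loop-gap resonator, sealed quartz capillary), with vehicle controls.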

[4] = test system: Aβ^(26TOAC); experiment: EPR of Aβ^; format: binding; settings: apoE 30 μM; 40 μM Aβ (1 part Aβ^(26TOAC) to 3 parts native Aβ(1-40)), scanned immediately after introduction into aqueous buffer
[5] = test system: Aβ; settings: cited from earlier work
[6] = Circular dichroism of spin-labeled apoE; format: physicochemical; settings: spin-labeled W264C apoE4 vs wt apoE4; Supplementary Material
[7] = test system: neuronal death / neurite outgrowth; settings: independent of Aβ; ref [15]; cited from earlier work
[8] = test system: Aβ fibrils; settings: in vitro; ref [19]; cited from earlier work
[9] = test system: VLDL and HDL; settings: ref [10]; cited from earlier work

Substance: Aβ(1-40): native Aβ(1-40) peptide (Bachem Cat # 1194.0001)
- cell death [1]: 60-75%

Substance: AβO: soluble Aβ oligomer
- time to formation of fibrillar aggregates after spotting ([2]; AFM, AβO 50 μM, on mica surface): ≤ 1 min
- average volume of initial AβO species ([2]; AFM, set of 11, assuming simple spherical particle): 203 ± 26 nm^3
- upper limit of oligomer size ([2]; efficient packing of the peptide in the particle is unlikely): ≤ 30 -mer
- protein mass of AβO particle ([2]; estimated from AFM volume, if packed similar to a globular protein): ~ 160 kD

Substance: E3-like protein: apoE3-like protein: R112->S mutation in the apoE4-W264C template
- EPR response to AβO in presence of HDL / VLDL [3]: the influence of AβO on the E3-like protein is clearly greater in the presence of HDL
- EPR response to HDL / VLDL without AβO [3]: becomes more ordered; where the spectra of spin-labeled 264 are similarly broadened by HDL and VLDL
- effect of apoE on the Aβ^(26TOAC) EPR spectrum [4]: Only the E3-like protein induces a broadening of the Aβ^(26TOAC) spectra
- propensity to form SDS-resistant complex with Aβ ([5]; E3-like mutant (Cys112→Ser) relative to apoE4, ref [29]): higher (relative to apoE4) propensity to form an SDS-resistant complex with Aβ

Substance: apoE4: h_apoE4 protein containing the W264->Cys (apoE4-W264C) substitution
- EPR response to AβO in presence of HDL / VLDL [3]: slightly stronger binding effect of apoE4 to AβO in the presence of VLDL than HDL
- EPR response to HDL / VLDL without AβO [3]: shows little change with HDL, and a slight increase in amplitude with VLDL
- effect of apoE on the Aβ^(26TOAC) EPR spectrum [4]: produces a spectrum that is identical to TOAC-labeled sample added to PBS alone; also recorded: had no significant effect on the Aβ^(26TOAC) spectrum
- CD analysis of spin-labeled protein [6]: indistinguishable from wt apoE4
- neuronal death [7]: induces neuronal death and forms large fibril-like assemblies
- association with Aβ, SDS-resistant apoE-Aβ on gels ([5]; in vitro, ref [13]): higher apoE4 association in vitro
- affinity of lipid-free apoE4 for Aβ vs apoE3 ([5]; lipid-free apoE, ref [14],[19]): binds Aβ with a higher affinity than apoE3 and promotes fibrillization of Aβ
- stimulation of Aβ fibril assembly [8]: in vitro assembly of Aβ fibrils is stimulated by apoE, and more so by the E4 isoform
- lipoprotein preference [9]: preference of E4 to bind VLDL over HDL

— article PMC3016465 (Proteins, 2011)
